Biological target: T1, Interleukin-2 (Mus musculus, UniProt P04351)
T1 sequence (P04351 whole entry): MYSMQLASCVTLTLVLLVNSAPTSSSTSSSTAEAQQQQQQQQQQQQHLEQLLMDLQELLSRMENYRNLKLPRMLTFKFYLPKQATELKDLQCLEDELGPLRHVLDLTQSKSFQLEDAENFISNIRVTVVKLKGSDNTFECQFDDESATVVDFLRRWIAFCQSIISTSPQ
Test: The compound was evaluated in vitro for the immunosuppressive activity in interleukin-2 by interleukin-2 reporter gene assay (IL2-RGA)
How it was run: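 Cellular immunosuppression read in the mouse mixed lymphocyte reaction or the interleukin-2 reporter gene assay. The IC50 in nM is the mean of three independent experiments.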

Row | SMILES | IC50 [nM]
1 | C/C=C/C[C@@H](C)[C@@H](O)[C@@H]1C(=O)N[C@H](CCCO)C(=O)N(C)CC(=O)N(C)[C@H](CC(C)C)C(=O)N[C@H](C(C)C)C(=O)N(C)[C@H](CC(C)C)C(=O)N[C@H](C)C(=O)N[C@@H](C)C(=O)N(C)[C@H](CC(C)C)C(=O)N(C)[C@H](CC(C)C)C(=O)N(C)[C@H](C(C)C)C(=O)N1C [33-(1-Hydroxy-2-methyl-hex-4-enyl)-30-(3-hydroxy-propyl)-6,9,18,24-tetraisobutyl-3,21-diisopropyl-1,4,7,10,12,15,19,25,28-nonamethyl-1,4,7,10,13,16,19,22,25,28,31undecaaza-cyclotritriacontan-2,5,8,11,14,17,20,23,26,29,32-undecaone] | 70
2 | C/C=C/C[C@@H](C)[C@@H](O)[C@H]1C(=O)N[C@@H](CCC)C(=O)N(C)CC(=O)N(C)[C@@H](CC(C)C)C(=O)N[C@@H](C(C)C)C(=O)N(C)[C@@H](CC(C)C)C(=O)N[C@@H](C)C(=O)N[C@H](C)C(=O)N(C)[C@@H](CC(C)C)C(=O)N(C)[C@@H](CC(C)C)C(=O)N(C)[C@@H](C(C)C)C(=O)N1C [GECLOSPORIN] | 13

Source: BindingDB's records for doi:10.1021/jm00017a020 (Sandoz Pharma, 1995)
